Compound activity (PubChem BioAssay)
DDE Tn6 FP inh: DD(E)-Tn6 binding inhibition, primary FP screen; P02675; Fibrin DD(E) TRITC-Tn6 fluorescence polarization displacement; inhibition, % at 8.3 µM; 370,000 compounds, 0.21% hits;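 active means inhibition above a per-campaign cutoff: mean of compounds within control limits plus 3 SD, cut at about 15% in these data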
Target sequence (P02675 whole entry, looked up): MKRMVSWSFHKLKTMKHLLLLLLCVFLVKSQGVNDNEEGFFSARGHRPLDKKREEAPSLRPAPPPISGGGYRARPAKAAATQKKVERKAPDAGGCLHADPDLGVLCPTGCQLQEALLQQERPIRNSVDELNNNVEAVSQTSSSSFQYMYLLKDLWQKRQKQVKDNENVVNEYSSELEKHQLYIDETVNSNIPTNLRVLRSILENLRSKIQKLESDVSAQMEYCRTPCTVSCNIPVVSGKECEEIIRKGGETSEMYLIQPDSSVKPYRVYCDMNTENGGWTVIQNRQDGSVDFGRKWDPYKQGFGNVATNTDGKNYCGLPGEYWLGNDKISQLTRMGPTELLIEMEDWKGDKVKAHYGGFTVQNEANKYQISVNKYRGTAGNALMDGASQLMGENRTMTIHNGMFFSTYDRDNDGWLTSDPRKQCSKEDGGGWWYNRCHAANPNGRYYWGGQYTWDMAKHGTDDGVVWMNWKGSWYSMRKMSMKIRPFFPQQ
DDE Tn7 FP inh: DD(E)-Tn7 binding inhibition, primary FP screen; P02675; FP displacement of FITC-Tn7 peptide from fibrin DD(E); 0% = median of compound wells per plate; inhibition, % at 8.3 µM; 370,000 compounds, 0.13% hits; AID 720508;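 active means inhibition above the mean of compounds falling within the control limits plus 3 SD of them, cut at about 14% in these data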
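Assay system: human fibrin DD(E) protein / Input: 2 µM fibrin DD(E) / Benchmarks: high control of 10 µM Aha-Tn7 peptide / Measured by: fluorescence polarization of the labelled Tn7 tracer / Medium: Tris buffer with calcium and detergent, pH 7.8 / Timing: 10 min compound pre-incubation, 3 h probe incubation at room temperature / Repeats: one replicate per compound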
CRFR2-BP ag: CRF-BP/CRF-R2 complex agonism; HEK293 CRF-R2/CRF-BP, calcium dye fluorescence (FLIPR); percent of saturating CRF peptide response; activation, % at 13.2 µM; 350,000 compounds, 0.46% hits; AID 588473;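 active means activation of at least 50%, plus an integration ratio under a set limit after plate pattern correction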
CRFBP-R2 block: CRF-BP/CRF-R2 complex antagonism. HEK293 CRF-R2/CRF-BP, CRF-induced calcium fluorescence. inhibition, % at 11.8 µM. 350,000 compounds, 0.59% hits. AID 588475;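 active means inhibition of the ligand-induced calcium signal above about 50% at the single tested concentration, limit read from the data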
A number is an active result; ! = not confirmed by another sample. Sampled rows, rich in hits. Any-hit rate of the full collection: about 1.2%.

What do the screens show for `O=C(c1ccc(NS(=O)(=O)c2cccc([N+](=O)[O-])c2)cc1)N1CCCCCC1`?
DDE Tn6 FP inh: inactive; DDE Tn7 FP inh: inactive; CRFR2-BP ag: inactive; CRFBP-R2 block: 115

What do the screens show for `CC(=O)NNC(=S)NC(=O)c1ccc(C)cc1`?
DDE Tn6 FP inh: inactive; DDE Tn7 FP inh: inactive; CRFR2-BP ag: inactive; CRFBP-R2 block: inactive

What do the screens show for `CCC(c1nnnn1-c1ccc2c(c1)OCCO2)N1CCN(CC)CC1` (stereo not drawn)?
DDE Tn6 FP inh: inactive; DDE Tn7 FP inh: inactive

What do the screens show for `CC(C)n1c(O)c(N=NC(=O)C2COc3ccccc3O2)c2ccccc21` (stereo not drawn)?
DDE Tn6 FP inh: inactive; DDE Tn7 FP inh: inactive; CRFR2-BP ag: inactive; CRFBP-R2 block: 68

Results for O=C(NC1CCCCN(Cc2ccc(Cl)cc2)C1=O)c1ccccn1 (stereo not drawn) ?
DDE Tn6 FP inh: inactive; DDE Tn7 FP inh: inactive

Results for COc1cccc(NC(=S)NC(=O)Cc2ccc(Cl)cc2)c1 ?
DDE Tn6 FP inh: inactive; DDE Tn7 FP inh: inactive; CRFR2-BP ag: 68; CRFBP-R2 block: inactive

Results for CC(C)C(=O)N1CCC1(C)C(=O)Nc1ccc(-n2cncn2)cc1 (stereo not drawn) ?
DDE Tn6 FP inh: inactive; DDE Tn7 FP inh: inactive

How did O=C(Nc1nnc(C(F)(F)F)s1)c1ccc(Br)s1 do in these assays?
DDE Tn6 FP inh: inactive; DDE Tn7 FP inh: inactive; CRFR2-BP ag: 98; CRFBP-R2 block: 54

Results for COC(CNC(=O)[C@H](Cc1c[nH]c2ccccc12)NC1(C(=O)NC(c2ccccc2)c2ccccc2)CCCCC1)OC ?
DDE Tn6 FP inh: inactive; DDE Tn7 FP inh: inactive

What do the screens show for `O=C(O)C1CCCCC1C(=O)Nc1cccc(Cl)c1Cl` (stereo not drawn)?
DDE Tn6 FP inh: inactive; DDE Tn7 FP inh: inactive; CRFR2-BP ag: inactive; CRFBP-R2 block: inactive

Results for COc1ccccc1NC(=S)NC(=O)Cc1ccc(Cl)cc1 ?
DDE Tn6 FP inh: inactive; DDE Tn7 FP inh: inactive; CRFR2-BP ag: 63; CRFBP-R2 block: inactive

What do the screens show for `CC(CCc1ccco1)NC(=O)c1cccc2c1C(=O)N(C1CCCCC1)C2` (stereo not drawn)?
DDE Tn6 FP inh: inactive; DDE Tn7 FP inh: inactive; CRFR2-BP ag: inactive; CRFBP-R2 block: 51

What do the screens show for `Cc1cccc(C(=O)NC(=S)NCc2ccccc2)c1`?
DDE Tn6 FP inh: inactive; DDE Tn7 FP inh: inactive; CRFR2-BP ag: inactive; CRFBP-R2 block: inactive

Results for CC[C@H](C)/C=C(C)/C=C/c1cc2c(cn1)C(=O)[C@@](C)(OC(C)=O)C(O)=C2Cl ?
DDE Tn6 FP inh: inactive; DDE Tn7 FP inh: inactive

What do the screens show for `CC1CCCN(C(=O)COC(=O)COc2ccc(C#N)cc2)C1` (stereo not drawn)?
DDE Tn6 FP inh: inactive; DDE Tn7 FP inh: inactive; CRFR2-BP ag: inactive; CRFBP-R2 block: inactive

What do the screens show for `COC(=O)C1=NN(c2ccc(C)cc2)C2(S1)SC(C(C)=O)=C(C)N2c1ccccc1` (stereo not drawn)?
DDE Tn6 FP inh: inactive; DDE Tn7 FP inh: inactive; CRFR2-BP ag: inactive; CRFBP-R2 block: inactive

What do the screens show for `CCOC(=O)[C@@]12CN(C(=O)OC(C)(C)C)CC=C1N(Cc1ccc(OC)cc1)C(=O)[C@H]2CC(=O)NCC12CC3CC(CC(C3)C1)C2`?
DDE Tn6 FP inh: inactive; DDE Tn7 FP inh: inactive

Results for c1ccc(C(c2ccccc2)N2CCN(Cc3nc(-c4cnccn4)no3)CC2)cc1 ?
DDE Tn6 FP inh: inactive; DDE Tn7 FP inh: inactive; CRFR2-BP ag: inactive; CRFBP-R2 block: inactive

Results for N#C/C(=C\c1ccccc1[N+](=O)[O-])C(=O)NC1CCCCC1 ?
DDE Tn6 FP inh: inactive; DDE Tn7 FP inh: inactive; CRFR2-BP ag: 100; CRFBP-R2 block: inactive

What do the screens show for `CCOc1cccc(C(=O)Nc2ccc(N(CC)CC)cc2)c1`?
DDE Tn6 FP inh: inactive; DDE Tn7 FP inh: inactive; CRFR2-BP ag: inactive; CRFBP-R2 block: inactive

How did Cc1cccc(C(=O)NC(=S)N2CCN(C)CC2)c1 do in these assays?
DDE Tn6 FP inh: inactive; DDE Tn7 FP inh: inactive; CRFR2-BP ag: inactive; CRFBP-R2 block: inactive

Results for CC(C)CNC(=O)CN1c2cccc3cccc(c23)S1(=O)=O ?
DDE Tn6 FP inh: inactive; DDE Tn7 FP inh: inactive; CRFR2-BP ag: inactive; CRFBP-R2 block: 79

How did CCOC(=O)c1ccc(N2C(=O)c3cccc4c(C(=O)O)ccc(c34)C2=O)cc1 do in these assays?
DDE Tn6 FP inh: inactive; DDE Tn7 FP inh: inactive; CRFR2-BP ag: inactive; CRFBP-R2 block: inactive

Results for CN(C)c1ccc(C(=O)NNC(=O)c2ccc(Cl)cc2)cc1 ?
DDE Tn6 FP inh: inactive; DDE Tn7 FP inh: inactive; CRFR2-BP ag: inactive; CRFBP-R2 block: 68

What do the screens show for `CC1CCC(CN2CCN=C2Nc2ccccc2)CC1` (stereo not drawn)?
DDE Tn6 FP inh: inactive; DDE Tn7 FP inh: inactive; CRFR2-BP ag: inactive; CRFBP-R2 block: inactive

Results for COc1cccc2sc(Nc3nnc(-c4ccccc4Cl)o3)nc12 ?
DDE Tn6 FP inh: inactive; DDE Tn7 FP inh: inactive; CRFR2-BP ag: 77; CRFBP-R2 block: inactive

How did Cc1nnc(N2C(=O)C(O)=C(C(=O)c3ccco3)C2c2ccc(F)cc2)s1 (stereo not drawn) do in these assays?
DDE Tn6 FP inh: inactive; DDE Tn7 FP inh: inactive; CRFR2-BP ag: inactive; CRFBP-R2 block: inactive

Results for CCCCOc1ccccc1C1C(C(=O)OC)=CN(CC)C=C1C(=O)OC ?
DDE Tn6 FP inh: inactive; DDE Tn7 FP inh: inactive; CRFR2-BP ag: inactive; CRFBP-R2 block: 59

How did O=C(CCc1ccccc1)NNC(=S)NC(=O)c1ccc(Cl)cc1 do in these assays?
CRFR2-BP ag: 99; CRFBP-R2 block: inactive

Results for Cc1c2cc(O)c(=O)cc-2oc2cc(O)c(O)cc12 ?
DDE Tn6 FP inh: inactive; DDE Tn7 FP inh: 15; CRFR2-BP ag: inactive; CRFBP-R2 block: inactive

Results for COc1ccc(N=C2C(=O)Nc3c(C)cccc32)cc1 ?
DDE Tn6 FP inh: inactive; DDE Tn7 FP inh: inactive; CRFR2-BP ag: inactive; CRFBP-R2 block: 94

What do the screens show for `COc1cccc(CNc2ccc([N+](=O)[O-])cc2C)c1`?
DDE Tn6 FP inh: inactive; DDE Tn7 FP inh: inactive; CRFR2-BP ag: inactive; CRFBP-R2 block: 58

Results for CN1Cc2nnn(Cc3ccccc3)c2-c2ccccc2S1(=O)=O ?
DDE Tn6 FP inh: inactive; DDE Tn7 FP inh: inactive

Results for COC(=O)c1ccc(C2C(C(=O)c3cc4ccccc4o3)=C(O)C(=O)N2CCCN(C)C)cc1 (stereo not drawn) ?
DDE Tn6 FP inh: inactive; DDE Tn7 FP inh: inactive; CRFR2-BP ag: inactive; CRFBP-R2 block: 114

How did COC(=O)C1CN(Cc2ccc(C)cc2)CCS(=O)(=O)N1Cc1cn(Cc2ccc(Cl)cc2)nn1 (stereo not drawn) do in these assays?
DDE Tn6 FP inh: inactive; DDE Tn7 FP inh: inactive

What do the screens show for `COc1ccccc1/C=C/c1nc(S(=O)(=O)c2ccccc2)c(N(C)C)o1`?
DDE Tn6 FP inh: inactive; DDE Tn7 FP inh: inactive; CRFR2-BP ag: inactive; CRFBP-R2 block: 72

Results for COc1ccc([N+](=O)[O-])cc1NCc1ccccc1C ?
DDE Tn6 FP inh: inactive; DDE Tn7 FP inh: inactive; CRFR2-BP ag: inactive; CRFBP-R2 block: inactive

What do the screens show for `CCC[C@H]1[C@@H](OC(=O)NCc2ccc(C(F)(F)F)cc2)CC[C@@]23CCCN2C(=O)CCC[C@@H]13`?
DDE Tn6 FP inh: inactive; DDE Tn7 FP inh: inactive
